The list is not random: actives were taken first. Their share in the collection is about 3.6%.
AHR activator – human AHR activation. AHR-responsive luciferase reporter cells, luminescence. activation, % at 5 µM. actives 2.5% (n = 320,000); in the data active = activation above about 47%;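 note: 0% = vehicle wells and 100% = reference agonist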
PolyA inhibitor – blocks polyadenylation in yeast reporter cells; actives 0.02% (n = 300,000); S. cerevisiae SKY197-pL101 polyadenylation reporter, beta-gal luminescence; efflux-impaired pdr1/pdr3 knockout yeast; score 100 = 6 SD above DMSO; activity score, % at 12 µM;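 active = lowest replicate activity score at least 50, where 100 means six control SD above control mean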;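 note: yeast exposed to compound for 9 h at 30 °C; higher score means more reporter readthrough which indicates perturbed polyadenylation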
PERK inh – inhibitors of human PERK kinase; Q9NZJ5; inhibition, % at 5.6 µM; actives 0.17% (n = 220,000); CHO PERK-DD fusion, SEAP luminescence translation reporter;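 active = inhibition above the mean inhibition of all tested compounds plus 3 SD, set separately per screening campaign, cut at about 2.9% in these data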;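 note: PERK kinase domain activated by AP20187 dimerizer at 100 nM; 0% = DMSO with dimerizer and 100% = rapamycin at 8.4 µM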
HSF1 inhib – HSF1 inhibition; actives 0.77% (n = 300,000); activity change, negative = inhibition, % at 7.5 µM (by protocol); NIH3T3-HGL HSE-luciferase, MG132-induced, luminescence 8 h; hits give low values;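 active = more than half of replicate wells show activity change below -50%, luminescence cut by over half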;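 note: luciferase reports HSF-1 transcriptional activity via heat shock element; 0% = median of DMSO wells and -100% = zero luminescence signal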
STAT3 activator – STAT3 signaling activation | U3A cells, IL-6 STAT3-luciferase reporter, luminescence; 100% = signal with IL-6 EC80 alone | activation (% of control), % at 5.6 µM | actives 0.91% (n = 190,000);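 active = activation above the screen-wide mean of compound activation plus 3 SD, cut at about 130% in these data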;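 note: 0% = background luminescence of wells with medium and substrate only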
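Assay system – human STAT1-deficient U3A cells with stable STAT3-luciferase reporter · Also added – IL-6 (33 ng/mL) · Schedule – compound 1 h, then IL-6 6 h at 37 °C · Technique – reporter luminescence signal · Evaluation – % activation versus median of IL-6-stimulated wells · Benchmarks – IL-6-only wells as 100% reference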
Hsp70 activator – switches on Hsp70 transcription; HeLa Hsp70 promoter luciferase reporter, luminescence; scaled: vehicle 0, proteasome-inhibitor control 100%; activation, % at 10 µM; actives 0.04% (n = 200,000); AID 1203;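 active = activation above the mean across all tested compounds plus 3 SD, cutoff set per campaign, cut at about 5.5% in these data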;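 note: 100% = MG132 at 30 µM as the positive control and 0% = DMSO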
* = called active by the depositor; . = no result given.

SMILES	AHR activator	PolyA inhibitor	PERK inh	HSF1 inhib	STAT3 activator	Hsp70 activator
O=C(COC(=O)c1c[nH]c2ccccc12)Nc1ccccc1	14.6	.	.	.	.	.
O=C(Nc1nncs1)c1ccc2c(c1)OCO2	65.0*	-4.5	.	-2.7	.	.
COc1cccc(C(=S)N2CCCC2)c1OC	3.6	5.9	.	-2.7	.	.
COC(=O)c1c(C)[nH]c(O)c1C=Nc1ccc(Oc2ccccc2)cc1	-3.1	8.6	0.6	-5.4	90.7	0.0
Cc1ccc(C)c(S(=O)(=O)N/N=C/c2ccc(F)cc2)c1	73.6*	5.8	2.1	1.6	103.8	-0.3
COCc1cc(C)nc(Nc2ccccc2OC)c1C#N	52.2*	3.4	.	-4.5	.	.
CCn1c(SC(C)C(=O)Nc2ccc3c(c2)OCCO3)nnc1C1CC1 (configuration not stated)	0.2	.	.	.	.	.
O=C1CCCC/C1=C/Nc1cccc(C(F)(F)F)c1	8.9	-19.2	1.0	-1.5	98.5	0.0
COc1ccc(C(=O)CNc2ccccc2Br)cc1	6.9	-4.9	.	-2.4	.	.
O/N=C/c1ccc2cccc(O)c2n1	0.1	-3.7	3.7*	-3.3	.	.
CC(CNC(=O)CCC(=O)N1CCOc2ccc(Cl)cc21)c1ccccc1 (configuration not stated)	-2.0	-4.9	.	4.2	.	.
O=C1c2cccc3c([N+](=O)[O-])ccc(c23)C(=O)N1c1ccccn1	-1.5	-39.8	2.0	-67.6*	103.1	0.3
Cc1[nH][nH]c(=O)c1C=Nc1ccc(C(F)(F)F)cc1	38.7	-6.6	0.6	-25.3	98.3	0.2
O=C(Cc1ccccc1)Nc1nnc(-c2cccs2)s1	68.7*	-6.6	-0.6	13.6	93.6	-0.1
C/C(=N\Nc1nccnc1Cl)c1ccc(O)cc1	28.0	-15.2	.	1.0	.	.
O=C1CN(C(=O)COC(=O)c2cc(S(=O)(=O)N3CCOCC3)ccc2Cl)c2ccccc2N1	0.6	-2.7	0.4	8.3	.	.
COCc1cc(C)nc2sc(C(=O)N3CCCC3)c(N)c12	75.8*	-8.9	-0.5	-4.4	98.4	0.0
O=C(CCS(=O)(=O)c1ccccc1)Nc1cccc(-c2nc3ccccc3s2)c1	68.5*	1.6	-1.3	19.6	90.9	-0.1
O=C(c1cccn2c(=O)c3cc4ccccc4cc3nc12)N1CCN(c2ccccc2)CC1	71.3*	-9.9	0.6	0.5	127.2	0.0
O=[N+]([O-])c1cccc(N=Cc2sc3ccccc3c2O)c1	7.7	-15.6	1.2	27.6	97.5	-0.2
COc1ccc(Nc2ncnc3sc(-c4ccccc4)cc23)cc1	35.0	-12.4	-0.2	-71.5*	96.6	-0.3
Oc1ccc(C2C(c3ccccc3)=NN=C(c3ccc(Cl)cc3)N2O)c(O)c1 (configuration not stated)	47.7*	-3.8	1.0	19.9	91.3	0.1
O=C(Nc1ccc2ccccc2c1)c1cccnc1	51.7*	-0.3	0.5	10.8	93.9	-0.1
CC(C)CCOc1ccc(C(=O)NNC(=O)CNC(=O)c2ccccc2F)cc1	3.1	.	.	.	.	.
COc1ccccc1NC(=O)c1csc2c1CCCC2	68.6*	-21.8	-0.2	8.7	91.1	-0.5
SMILES	AHR activator	PolyA inhibitor	PERK inh	HSF1 inhib	STAT3 activator	Hsp70 activator
CCOC(=O)c1cnc2c(cnn2C)c1NCCCn1ccnc1	58.7*	23.1	1.9	-6.8	101.4	-0.3
CCCC(=O)Nc1nn(C)c2nc3c(C)cccc3cc12	8.0	-10.2	0.7	5.8	101.8	-0.2
C/C(=N\Nc1c(Cl)c(Cl)nc(C(=O)O)c1Cl)c1ccc(O)cc1	50.0*	-0.7	.	-6.0	.	.
CCc1ccc(NC(=O)CN2C(=O)C(=O)N(Cc3ccccc3)C2=O)cc1	6.8	-4.1	-0.4	0.5	105.5	-0.2
CC(C)(C)NC(=O)CN(C(=O)CCC(=O)Nc1nccs1)c1ccc2c(c1)OCCO2	-1.8	5.3	.	-5.3	.	.
CCn1c2ccccc2c2cc(NC(=O)c3ccc(=O)oc3)ccc21	57.6*	-23.8	0.9	-0.9	.	.
COc1ccc(NC(=O)Nc2nnc(-c3ccco3)s2)cc1	64.4*	5.0	1.2	13.7	.	.
Cc1cccc(N/C(=N/S(=O)(=O)c2ccccc2)c2ccccc2)n1	-3.2	0.2	.	3.6	.	.
COc1ccc(CNC(=O)Cc2cn(C)c3ccccc23)c(OC)c1	8.5	10.0	.	-3.1	.	.
CCc1ccc(CN2CCC(n3nccc3NC(=O)c3ccccc3)CC2)o1	3.5	3.9	.	-4.7	.	.
CCc1ccccc1NC(=O)c1sc2nc(C)cc(C)c2c1N	66.8*	-21.0	.	3.5	.	.
O=C(OCn1ncc(Br)c(Br)c1=O)c1ccc(F)cc1	5.5	-87.5	-1.3	-94.3*	90.7	3.4
COC(=O)C1=C(CN2CCCc3ccccc32)NC(=O)NC1c1ccc(F)cc1 (configuration not stated)	1.2	-6.4	0.5	-70.7*	26.4	-0.6
COc1cccc2c1OCC/C2=N\NC(=O)COc1ccccc1C	47.9*	8.3	0.7	3.2	96.2	-0.4
CCCC(C)NC(=O)Cc1ccccc1[N+](=O)[O-] (configuration not stated)	18.8	17.0	0.2	-1.8	126.0	-0.4
CCOC(=O)c1ccc(NC(=O)COc2ccccc2CNCCc2ccccc2)cc1	50.0*	-9.1	-1.1	4.6	108.8	-0.2
CCc1ccc(NC(=O)CSc2ccc(-c3cccnc3)nn2)cc1	19.6	9.8	.	-75.9*	.	.
COc1ccc(C(=O)Nc2ccc3c(c2)nc(CN2CCN(C(C)=O)CC2)n3C)cc1	0.9	-1.4	0.3	4.5	95.8	-0.1
O=C(N/N=C/c1ccc(Br)s1)c1c[nH]c2ccccc12	145.5*	9.0	1.1	33.4	114.3	-0.1
CC(=O)NC(c1cc(Cl)c2cccnc2c1O)C(C)C (configuration not stated)	4.1	.	.	.	.	.
CCc1ccc2[nH]c(=O)c(CN(Cc3ccc4c(c3)OCO4)Cc3nnnn3C3CCCC3)cc2c1	61.8*	-0.8	0.2	33.6	103.9	0.1
COc1cc(NC(=O)Cc2ccc(S(=O)(=O)N3CCOCC3)s2)c(OC)cc1Cl	16.8	5.3	.	7.4	.	.
O=C(Nc1ccc(-c2nc3cccnc3s2)cc1)c1cccnc1Cl	22.7	-2.2	-1.2	3.5	.	.
O=C(c1cccn2c(=O)c3cc(Br)ccc3nc12)N1CCN(c2ccccn2)CC1	74.3*	.	-0.9	.	106.2	-0.1
COc1cc(NCCCC(C)N)c2ncccc2c1 (configuration not stated)	.	8.0	1.0	17.6	102.5	-0.1
CC1CN(Cc2ccc(C#N)cc2Cl)CC(C)O1 (configuration not stated)	1.2	4.2	0.4	0.0	91.1	-0.3
CN(C)Cc1cccc([N+](=O)[O-])c1O	-2.0	0.1	1.7	-7.5	.	.

Assay outcomes deposited in PubChem BioAssay by several laboratories.
